The text below walks through data of ChEMBL document CHEMBL4373675, “Derivatisation of parthenolide to address chemoresistant chronic lymphocytic leukaemia” (Medchemcomm, 2019).

SMILES strings stand for the structures. Activity calls are given as the source filed them. No cut-off for these calls is given here.

The nature of data set [1]: AUC (0 to infinity) in mouse at 1 mg/kg, iv. In kind it is ADME, organism-based. Also on record: dose 1 mg/kg, route intravenous, time infinity. Conditions: in vivo.
The nature of data set [2]: Intrinsic clearance in mouse hepatocytes assessed as per million cells. Conditions: read-out: CLH. In kind it is ADME, cell-based, Hepatocyte. The essentials: (§1)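 Metabolic stability was measured in mouse hepatocytes. Intrinsic clearance is given in µL min⁻¹ per million cells, alongside half-life in min.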
A short description of data set [3]: AUC in mouse at 10 mg/kg, po. Format: ADME, organism-based. The conditions noted are these: in vivo.
In a further data set the test system is MEC1. As to the kind of experiment: Antiproliferative activity against human MEC1 cells assessed as cell death in presence of ROS scavenger N-acetyl-L-cysteine by alamar blue assay. In kind it is functional, cell-based. The essentials: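 MEC1 CLL cells (ATCC; carry mutated p53) were pretreated with N-acetylcysteine and then exposed to compound across a concentration series. Viability was read by alamarBlue, and EC50 was taken from concentration-activity plots.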
On the technique in general: Alamar Blue is a resazurin reagent that responds to reducing activity.

Data set [4] is described as follows: Volume of distribution at steady state in mouse at 1 mg/kg, iv. In kind it is ADME, organism-based. The conditions noted are these: in vivo, read-out: Vdss.
Data set [5] can be described thus: Half life in mouse hepatocytes. Format: ADME, cell-based, Hepatocyte. The essentials: as §1
Data set [6] can be described thus: Permeability across apical to basolateral side in human Caco2 cells. In kind it is ADME, cell-based. The conditions noted are these: Caco-2. The essentials: (§2)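 Permeability was measured in a Caco-2 monolayer at pH 7.4 in both the apical-to-basolateral and basolateral-to-apical directions. Results are given as mean apparent permeability (Papp, 10⁻⁶ cm s⁻¹), and efflux ratio was derived from the two directions.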
(Passage across Caco-2 layers is used to estimate intestinal permeability.)

The nature of data set [7]: Permeability across basolateral to apical side in human Caco2 cells. In kind it is ADME, cell-based. The conditions noted are these: Caco-2. The essentials: as §2
Data set [8] can be described thus: Half life in aqueous solution at pH 7.4. In kind it is physicochemical.
Data set [9] can be described thus: Oral bioavailability in mouse at 10 mg/kg. Format: ADME, organism-based. Conditions: in vivo.
Data set [10] in a line: Tmax in mouse at 10 mg/kg, po. The conditions noted are these: in vivo. In kind it is ADME, organism-based.

Turning to `C/C1=C\CC[C@@]2(C)O[C@@H]2[C@H]2OC(=O)[C@@H](CN3CCC(c4cc(O)nc(C)n4)CC3)[C@@H]2CC1`, the AUC(0-inf) came to 289 ng·h/mL in [1] and 1700 ng·h/mL in data set [3]. The hepatocyte CLint in data set [2] came out at 22 µL/min/1e6 cells. In addition, the outcome with MEC1 was inactive.
On to `C/C1=C/CC[C@@]2(C)O[C@@H]2[C@H]2OC(=O)[C@@H](CN3CCCC3)[C@@H]2CC1`, for which the Vd in data set [4] was found to be 11.6 L/kg. Besides, the half-life in data set [5] was 65 min; in data set [8], > 120 min. This compound displayed a Papp A→B in data set [6] of 15.9 ×10⁻⁶ cm/s. The AUC(0-inf) in data set [1] is 80.5 ng·h/mL; in data set [3] it was 711 ng·h/mL. For the same compound, in data set [2], the hepatocyte CLint came out at 22 µL/min/1e6 cells. Moreover, the Papp B→A in data set [7] worked out at 16.2 ×10⁻⁶ cm/s. This compound displayed a bioavailability in data set [9] of 95.8%. Besides, the Tmax in [10] is 30 min.
Consider `C/C1=C\CC[C@@]2(C)O[C@@H]2[C@H]2OC(=O)[C@@H](CN[C@@H](Cc3ccccc3)C(=O)O)[C@@H]2CC1`, for which the hepatocyte CLint in data set [2] stood at 16 µL/min/1e6 cells.

A word on the AUC(0-inf): it is the area under the concentration-time curve extrapolated to infinity. In general, half-life refers to the time in which the quantity being followed falls by half. The term Papp A→B denotes how fast a substance crosses the layer from the apical side. High values mean fast passage, low ones slow passage. For orientation: Papp B→A means the apparent permeability from the basolateral to the apical side of a cell layer. A word on the bioavailability: it is dose-corrected exposure relative to a reference, in per cent. The term Tmax denotes the time from dosing to the highest level.
